In ChEMBL document CHEMBL3351834, “Jalapinoside, a macrocyclic bisdesmoside from the resin glycosides of Ipomea purga, as a modulator of multidrug resistance in human cancer cells” (J Nat Prod, 2015):
Converted amounts (≈) assume the structure as drawn.

Experiments:
MCF7 [1] = experiment: Cytotoxicity against human MCF7 cells assessed as growth inhibition after 72 hrs by SRB assay in presence of vinblastine; type: functional, cell-based; details: MCF7, 72 h
How it was run: (§1)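 SRB assay. Log-phase cells, RPMI 1640 + 10% FBS, treated in triplicate with test samples at 0.2−25 μg/mL, 72 h at 37 °C, 5% CO2, static conditions. IC50 (50% inhibition of control growth) read from a semilog plot of concentration (μg/mL) against % growth inhibition. Resistant subline kept in 0.192 μg/mL vinblastine; a vinblastine-free stock also maintained.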

MCF7 [2] = experiment: Cytotoxicity against human MCF7 cells assessed as growth inhibition after 72 hrs by SRB assay; type: functional, cell-based; details: MCF7, 72 h; how it was run: as §1
MCF7 [3] = experiment: Reversal of multidrug-resistance in vinblastin-sensitive human MCF7 cells assessed as reduction in vinblastine IC50 at 25 ug/ml relative to IC50 vinblastine alone; type: functional
How it was run: (§2)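 Modulation by SRB assay. MCF-7 or MCF-7/Vin cells exposed 72 h to vinblastine (0.000 64−10 μg/mL) with or without glycolipid at 25 or 5 μg/mL (water−DMSO 9:1). Vinblastine IC50 taken from a semilog growth-inhibition plot. Reserpine 5 μg/mL as reference modulator. Reversal fold = IC50 of vinblastine alone ÷ IC50 with test compound.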

MCF7 [4] = experiment: Reversal of multidrug-resistance in human MCF7 cells in presence of vinblastine assessed as reduction in vinblastine IC50 at 25 ug/ml relative to IC50 vinblastine alone; type: functional; how it was run: as §2
MCF7 [5] = experiment: Reversal of multidrug-resistance in human MCF7 cells assessed as reduction in vinblastine IC50 at 25 ug/ml relative to IC50 vinblastine alone; type: functional; how it was run: as §2
MCF7 [6] = experiment: Cytotoxicity against vinblastin-sensitive human MCF7 cells assessed as growth inhibition after 72 hrs by SRB assay; type: functional, cell-based; details: MCF7, 72 h; how it was run: as §1

Row | SMILES | IC50 (MCF7 [1]) [µg/mL] | IC50 (MCF7 [2]) [µg/mL] | fold change (FC) (MCF7 [3]) | fold change (FC) (MCF7 [4]) | fold change (FC) (MCF7 [5]) | IC50 (MCF7 [6]) [µg/mL]
1 | CC[C@]1(O)C[C@@H]2CN(CCc3c([nH]c4ccccc34)[C@@](C(=O)OC)(c3cc4c(cc3OC)N(C)[C@H]3[C@@](O)(C(=O)OC)[C@H](OC(C)=O)[C@]5(CC)C=CCN6CC[C@]43[C@@H]65)C2)C1 [VINBLASTINE] | 1.22 | 1.02 (≈ 1.26 µM) | – | – | – | –
2 | CCCCCCCCCCCC(=O)O[C@H]1[C@@H](O)[C@@H](C)O[C@@H](O[C@@H]2[C@@H](O[C@@H]3O[C@H](CO)[C@@H](O)[C@H](O)[C@H]3O[C@@H]3O[C@H](C)[C@@H](O)[C@H](OC(=O)[C@@H](C)CC)[C@H]3O)[C@@H](OC(=O)[C@@H](C)CC)[C@H](O[C@H]3[C@@H]4O[C@H]5[C@H](O[C@H](CCC)CCCCCCC[C@H](O[C@@H]6O[C@H](C)[C@@H](O)[C@H](O)[C@H]6O)CC(=O)O[C@H]3[C@H](O)[C@@H](COC(C)=O)O4)O[C@H](C)[C@@H](O)[C@@H]5O)O[C@H]2C)[C@@H]1O | < 0.00064 | < 0.00064 | 73.4 | >1906.3 | >1593 | < 0.00064
3 | COC(=O)[C@H]1[C@H]2C[C@@H]3c4[nH]c5cc(OC)ccc5c4CCN3C[C@H]2C[C@@H](OC(=O)c2cc(OC)c(OC)c(OC)c2)[C@@H]1OC [RESERPINE] | 0.31 | 0.037 (≈ 0.0608 µM) | – | – | – | 0.003 (≈ 0.00493 µM)
